Laboratory results published in ChEMBL document CHEMBL4814017, “Discovery and optimization of novel 3-benzyl-N-phenyl-1H-pyrazole-5-carboxamides as bifunctional antidiabetic agents stimulating both insulin secretion and glucose uptake” (Eur J Med Chem, 2021).
Active and inactive are the calls of the source. No cut-off for these calls is given here.

Legend:
[1] = Cytotoxicity against rat INS1 cells assessed as cell viability at 10 uM incubated for 24 hrs by MTT assay relative to untreated control; assay type: cell-based; conditions: read-out: Activity
[2] = Induction of insulin secretion in rat INS-1 cells assessed as glucose stimulation index at 5 uM followed by stimulated with 16.7 mM glucose measured after 1 hrs by ELISA relative to basal insulin level; assay type: functional, INS1
In short: (§1)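 Rat insulinoma INS-1 cells grown in RPMI 1640 with 11 mM glucose, 10% FBS, HEPES, pyruvate and 2-mercaptoethanol. After 24 h seeding, cells washed in KRB pH 7.4 with 3.3 mM glucose, starved 2 h, given compound for 30 min, then 3.3 mM (basal) or 16.7 mM glucose for 1 h. Insulin measured by rat insulin ELISA at 450 nm. GSI = stimulated/basal insulin. Triplicate, mean ± SD. Gliclazide control.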

[3] = Induction of insulin secretion in rat INS-1 cells assessed as glucose stimulation index at 10 uM followed by stimulated with 16.7 mM glucose measured after 1 hrs by ELISA relative to basal insulin level; assay type: functional, INS1; in short: as §1
[4] = Cytotoxicity against human LX2 cells assessed as reduction in cell viability incubated for 24 hrs by MTT assay; assay type: cell-based; conditions: lx-2, 24 h
[5] = tested on: 3T3-L1; test: Cytotoxicity against mouse 3T3-L1 cells assessed as reduction in cell viability incubated for 24 hrs by MTT assay; assay type: cell-based; conditions: 3t3-l1, 24 h
[6] = tested on: INS1; test: Activation of PI3K/Akt signalling pathway in rat INS1 cells assessed as increase in p-Akt expression at 2.5 to 10 uM after 24 hrs by Western blot analysis; assay type: cell-based; conditions: filed as activator, dose 2.5-10 µM
In short: (§2)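 INS-1 cells seeded in 6-well plates, grown 24 h, then treated 24 h with 0, 2.5, 5 or 10 µM; vehicle control 0.5% DMSO. Lysed in RIPA with 1 mM PMSF at 4 °C, protein by BCA. Blots probed for p-IRS-2 (Ser731), IRS-2, p-PI3K, PI3K, p-Akt (Ser473), Akt, PPAR-γ, PDX-1 and GAPDH, HRP anti-rabbit secondary, ECL detection, densitometry. Triplicate, n = 3, SD.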

[7] = tested on: INS1; test: Activation of PI3K/Akt signalling pathway in rat INS1 cells assessed as increase in p-PI3K expression at 2.5 to 10 uM after 24 hrs by Western blot analysis; assay type: cell-based; conditions: filed as activator, dose 2.5-10 µM; in short: as §2
[8] = tested on: INS1; test: Activation of PI3K/Akt signalling pathway in rat INS1 cells assessed as increase in p-IRS2 expression at 2.5 to 10 uM after 24 hrs by Western blot analysis; assay type: cell-based; conditions: filed as activator, dose 2.5-10 µM; in short: as §2
[9] = tested on: INS1; test: Induction of PPARgamma expression in rat INS1 cells at 2.5 to 10 uM after 24 hrs by Western blot analysis; assay type: functional, cell-based; conditions: dose 2.5-10 µM; in short: as §2
[10] = tested on: INS1; test: Induction of PDX-1 expression in rat INS-1 cells at 2.5 to 10 uM after 24 hrs by Western blot analysis; assay type: functional, cell-based; conditions: dose 2.5-10 µM; in short: as §2
[11] = tested on: C2C12; test: Induction of glucose uptake in mouse C2C12 cells incubated for 16 hrs in absence of insulin by 2-NBDG uptake assay; assay type: functional, cell-based; conditions: dose microM <=50, time 16.0 hrs
In short: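 Differentiated C2C12 myotubes (4 days, DMEM with 2% horse serum) held 16 h in DMEM with 2% BSA and 10% FBS, with or without compound and without insulin, after which basal glucose uptake was measured.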

[12] = tested on: C2C12; test: Activation of PI3K/Akt signalling pathway in mouse C2C12 cells assessed as increase in p-Akt expression upto 50 uM incubated for 16 hrs by Western blot analysis; assay type: cell-based; conditions: filed as activator, dose microM <=50, time 16.0 hrs
In short: (§3)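 C2C12 myoblasts grown in DMEM to 90% confluence and differentiated 4 days in DMEM with 2% horse serum. Myotubes then held 16 h in DMEM with 2% BSA and 10% FBS with 0, 5, 10, 20 or 50 µM compound. Western blot for MG53, IRS-1, p-PI3K, PI3K, p-Akt, Akt and GAPDH.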

[13] = tested on: C2C12; test: Activation of PI3K/Akt signalling pathway in mouse C2C12 cells assessed as increase in p-PI3K expression upto 50 uM incubated for 16 hrs by Western blot analysis; assay type: cell-based; conditions: filed as activator, dose microM <=50, time 16.0 hrs; in short: as §3
[14] = tested on: C2C12; test: Upregulation of IRS-1 level in mouse C2C12 cells upto 50 uM after 16 hrs by Western blot analysis; assay type: functional, cell-based; conditions: dose microM <=50, time 16.0 hrs; in short: as §3
[15] = tested on: C2C12; test: Downregulation of MG53 level in mouse C2C12 cells after 16 hrs by Western blot analysis; assay type: functional, cell-based; conditions: dose microM <=50, time 16.0 hrs; in short: as §3

## COc1ccc(Cc2cc(C(=O)Nc3ccc4c(c3)OCO4)[nH]n2)cc1
[1]
  viability at 24 h, 10 µM: 102%
[2]
  Activity_index: 1.13

## COc1cccc(NC(=O)c2cc(Cc3ccc(Cl)cc3)n[nH]2)c1OC
[1]
  viability at 24 h, 10 µM: 98.8%
[2]
  Activity_index: 1.85

## COc1ccc(NC(=O)c2cc(Cc3cccc(Cl)c3)n[nH]2)c(OC)c1
[1]
  viability at 24 h, 10 µM: 97.7%
[2]
  Activity_index: 1.29

## COc1ccc(N(C)C(=O)c2cc(Cc3ccc(Cl)cc3)n[nH]2)c(OC)c1
[1]
  viability at 24 h, 10 µM: 93.3%
[2]
  Activity_index: 1.33

## COc1ccc(Cc2cc(C(=O)Nc3ccccc3OC)[nH]n2)cc1
[1]
  viability at 24 h, 10 µM: 101%
[2]
  Activity_index: 1.66

## COc1ccc(Cc2cc(C(=O)Nc3cccc(OC)c3)[nH]n2)cc1
[1]
  viability at 24 h, 10 µM: 102%
[2]
  Activity_index: 1.55

## COc1ccc(NC(=O)c2cc(C(=O)c3ccc(Cl)cc3)n[nH]2)c(OC)c1
[1]
  viability at 24 h, 10 µM: 100%
[2]
  Activity_index: 1.49

## COc1ccccc1NC(=O)c1cc(Cc2ccc(F)cc2)n[nH]1
[1]
  viability at 24 h, 10 µM: 104%
[2]
  Activity_index: 3.67

## O=C(Nc1ccccc1)c1cc(Cc2ccc(Cl)cc2)n[nH]1
[1]
  viability at 24 h, 10 µM: 109%
[3]
  Activity_index: 5.24

## COc1ccc(Cc2cc(C(=O)Nc3ccc(C(C)(C)C)cc3)[nH]n2)cc1
[1]
  viability at 24 h, 10 µM: 99.4%
[3]
  Activity_index: 1.64

## O=C(Nc1ccc2c(c1)OCO2)c1cc(Cc2ccc(F)cc2)n[nH]1
[1]
  viability at 24 h, 10 µM: 97.6%
[2]
  Activity_index: 1.25

## COC(=O)c1ccc(NC(=O)c2cc(Cc3ccc(F)cc3)n[nH]2)cc1
[1]
  viability at 24 h, 10 µM: 102%
[3]
  Activity_index: 1.42

## COc1ccc(Cc2cc(C(=O)Nc3ccc(OC)cc3OC)[nH]n2)cc1
[1]
  viability at 24 h, 10 µM: 101%
[2]
  Activity_index: 1.58

## COc1ccc(Cc2cc(C(=O)Nc3ccc(C(F)(F)F)cc3)[nH]n2)cc1
[1]
  viability at 24 h, 10 µM: 98.4%
[3]
  Activity_index: 2.07

## COc1ccc(Cc2cc(C(=O)Nc3cccc(OC)c3OC)[nH]n2)cc1
[1]
  viability at 24 h, 10 µM: 98.9%
[2]
  Activity_index: 1.13

## COc1ccc(NC(=O)c2cc(Cc3ccc(Cl)cc3)n[nH]2)c(OC)c1
[1]
  viability at 24 h, 10 µM: 96.3%
[4]
  Activity: Non-Toxic
[5]
  Activity: Non-Toxic
[2]
  Activity_index: 14.9
[6]
  Activity: Dose-Dependent Effect
[7]
  Activity: Dose-Dependent Effect
[8]
  Activity: Dose-Dependent Effect
[9]
  Activity: Active
[10]
  Activity: Active
[11]
  Activity: Dose-Dependent Effect
[12]
  Activity: Active
[13]
  Activity: Active
[14]
  Activity: Active
[15]
  inhibition: Dose-Dependent Effect

## COc1ccc(OC)c(NC(=O)c2cc(Cc3ccc(Cl)cc3)n[nH]2)c1
[1]
  viability at 24 h, 10 µM: 97.9%
[2]
  Activity_index: 3.25

## COc1ccc(NC(=O)c2cc(Cc3ccc(Cl)cc3)nn2C)c(OC)c1
[1]
  viability at 24 h, 10 µM: 96.2%
[2]
  Activity_index: 1.37

## COc1ccc(Cc2cc(C(=O)Nc3ccc(OC)cc3)[nH]n2)cc1
[1]
  viability at 24 h, 10 µM: 105%
[3]
  Activity_index: 1.66

## O=C(Nc1ccc(F)cc1)c1cc(Cc2ccc(Cl)cc2)n[nH]1
[1]
  viability at 24 h, 10 µM: 94.9%
[3]
  Activity_index: 6.73

## O=C(Nc1ccc(C(F)(F)F)cc1)c1cc(Cc2ccc(Cl)cc2)n[nH]1
[1]
  viability at 24 h, 10 µM: 102%
[3]
  Activity_index: 1.69

## CC(C)(C)c1ccc(NC(=O)c2cc(Cc3ccc(F)cc3)n[nH]2)cc1
[1]
  viability at 24 h, 10 µM: 98.6%
[3]
  Activity_index: 1.96

## COc1ccc(Cc2cc(C(=O)Nc3ccccc3)[nH]n2)cc1
[1]
  viability at 24 h, 10 µM: 105%
[3]
  Activity_index: 4.4

## COc1ccc(NC(=O)c2cc(Cc3ccc(F)cc3)n[nH]2)cc1
[1]
  viability at 24 h, 10 µM: 95.6%
[3]
  Activity_index: 2.03

## COc1cccc(NC(=O)c2cc(Cc3ccc(Cl)cc3)n[nH]2)c1
[1]
  viability at 24 h, 10 µM: 96.5%
[2]
  Activity_index: 1.54

## O=C(Nc1ccccc1)c1cc(Cc2ccc(F)cc2)n[nH]1
[1]
  viability at 24 h, 10 µM: 100%
[3]
  Activity_index: 2

## Cc1ccc(S(=O)(=O)NC(=O)NN2CC3CCCC3C2)cc1 (stereo not drawn) [GLICLAZIDE]
[1]
  viability at 24 h, 10 µM: 98.7%
[3]
  Activity_index: 5.86
[2]
  Activity_index: 4.22

## COC(=O)c1ccc(NC(=O)c2cc(Cc3ccc(OC)cc3)n[nH]2)cc1
[1]
  viability at 24 h, 10 µM: 99.2%
[3]
  Activity_index: 1.85

## COc1ccccc1NC(=O)c1cc(Cc2ccc(Cl)cc2)n[nH]1
[1]
  viability at 24 h, 10 µM: 98.1%
[2]
  Activity_index: 1.56

## COc1ccc(OC)c(NC(=O)c2cc(Cc3ccc(F)cc3)n[nH]2)c1
[1]
  viability at 24 h, 10 µM: 104%
[2]
  Activity_index: 1.52

## COc1ccc(Cc2cc(C(=O)Nc3ccc(F)cc3)[nH]n2)cc1
[1]
  viability at 24 h, 10 µM: 105%
[3]
  Activity_index: 2.49

## COc1ccc(NC(=O)c2cc(Cc3ccc(F)cc3)n[nH]2)c(OC)c1
[1]
  viability at 24 h, 10 µM: 99.9%
[2]
  Activity_index: 1.93

## COc1cccc(NC(=O)c2cc(Cc3ccc(F)cc3)n[nH]2)c1
[1]
  viability at 24 h, 10 µM: 101%
[2]
  Activity_index: 7.49

## CC(C)(C)c1ccc(NC(=O)c2cc(Cc3ccc(Cl)cc3)n[nH]2)cc1
[1]
  viability at 24 h, 10 µM: 97.5%
[3]
  Activity_index: 4.89

## COc1ccc(NC(=O)c2cc(Cc3ccc(Cl)cc3)n[nH]2)cc1
[1]
  viability at 24 h, 10 µM: 101%
[3]
  Activity_index: 7.59
[2]
  Activity_index: 2.6

## O=C(Nc1ccc(C(F)(F)F)cc1)c1cc(Cc2ccc(F)cc2)n[nH]1
[1]
  viability at 24 h, 10 µM: 92.8%
[3]
  Activity_index: 2.02

## COc1ccc(NC(=O)c2cc(Cc3ccccc3Cl)n[nH]2)c(OC)c1
[1]
  viability at 24 h, 10 µM: 102%
[2]
  Activity_index: 2.43

## O=C(Nc1ccc(F)cc1)c1cc(Cc2ccc(F)cc2)n[nH]1
[1]
  viability at 24 h, 10 µM: 100%
[3]
  Activity_index: 1.86

## COc1cccc(NC(=O)c2cc(Cc3ccc(F)cc3)n[nH]2)c1OC
[1]
  viability at 24 h, 10 µM: 102%
[2]
  Activity_index: 1.16

## COc1ccc(Cc2cc(C(=O)Nc3cc(OC)ccc3OC)[nH]n2)cc1
[1]
  viability at 24 h, 10 µM: 100%
[2]
  Activity_index: 2.35

## O=C(Nc1ccc2c(c1)OCO2)c1cc(Cc2ccc(Cl)cc2)n[nH]1
[1]
  viability at 24 h, 10 µM: 101%
[2]
  Activity_index: 1.29

## COC(=O)c1ccc(NC(=O)c2cc(Cc3ccc(Cl)cc3)n[nH]2)cc1
[1]
  viability at 24 h, 10 µM: 101%
[3]
  Activity_index: 1.48
